Data from ChEMBL document CHEMBL3120154, “2-[N-Alkyl(R-phenyl)-aminomethyl]-3-phenyl-7-trifluoromethylquinoxalines as anticancer agents inhibitors of folate enzymes” (Eur J Med Chem, 2014).

Experiments:
[1] = biological target: T1, Dihydrofolate reductase (Homo sapiens, UniProt P00374); assay: Competitive inhibition of human dihydrofolate reductase by spectrophotometry
T1 sequence (P00374 whole entry): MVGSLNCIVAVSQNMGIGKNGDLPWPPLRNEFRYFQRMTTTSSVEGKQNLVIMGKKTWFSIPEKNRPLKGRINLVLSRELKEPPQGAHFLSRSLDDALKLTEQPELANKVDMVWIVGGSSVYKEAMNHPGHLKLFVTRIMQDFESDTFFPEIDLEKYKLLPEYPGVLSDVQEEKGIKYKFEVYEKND

[2] = tested on: LOX IMVI; assay: Cytotoxicity against human LOXIMVI cells at 10^-4 M after 48 hrs by SRB assay; format: functional; settings: read-out: GI
Procedure, shortened: (§1)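 Run in the NCI 60-cell-line screen after a three-line prescreen. Cells got a 48 h drug exposure; viability/growth was estimated with the sulforhodamine B protein assay. Growth inhibition (I%) was recorded at 100, 10, 1, 0.1 and 0.01 micromolar. Percent growth is relative to untreated control cells, and negative values indicate cell kill.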

[3] = tested on: SNB-19; assay: Cytotoxicity against human SNB19 cells at 10^-4 M after 48 hrs by SRB assay; format: functional; settings: SNB-19, 48 h, read-out: GI
Procedure, shortened: (§2)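 Second-stage screen in the 60-cell-line human tumor panel at NCI, over a 5-log range (100, 10, 1, 0.1, 0.01 micromolar). Cells were exposed to drug for 48 h and growth was estimated with a sulforhodamine B protein stain. The value is percent growth inhibition at each concentration.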

[4] = tested on: SF-539; assay: Cytotoxicity against human SF539 cells at 10^-4 M after 48 hrs by SRB assay; format: functional; settings: SF-539, 48 h, read-out: GI; procedure, shortened: as §2
[5] = tested on: SF-295; assay: Cytotoxicity against human SF295 cells at 10^-4 M after 48 hrs by SRB assay; format: functional; settings: SF-295, 48 h, read-out: GI; procedure, shortened: as §2
[6] = tested on: HT-29; assay: Cytotoxicity against human HT-29 cells at 10^-4 M after 48 hrs by SRB assay; format: functional; settings: HT-29, 48 h, read-out: GI
Procedure, shortened: (§3)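 Run by NCI on its 60-line human tumor cell panel, after a three-cell-line prescreen. Cells were exposed to drug for 48 h over a 5-log range: 100, 10, 1, 0.1 and 0.01 micromolar. Growth was estimated by sulforhodamine B (SRB) protein staining. Percent growth inhibition (I%) was recorded at each concentration relative to untreated control cells.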

[7] = tested on: COLO 205; assay: Cytotoxicity against human COLO205 cells at 10^-4 M after 48 hrs by SRB assay; format: functional; settings: COLO 205, 48 h, read-out: GI; procedure, shortened: as §3
[8] = tested on: NCI-H23; assay: Cytotoxicity against human NCI-H23 cells at 10^-4 M after 48 hrs by SRB assay; format: functional; settings: NCI-H23, 48 h, read-out: GI; procedure, shortened: as §1
[9] = tested on: NCI-H226; assay: Cytotoxicity against human NCI-H226 cells at 10^-4 M after 48 hrs by SRB assay; format: functional; settings: NCI-H226, 48 h, read-out: GI; procedure, shortened: as §1
[10] = tested on: RPMI-8226; assay: Cytotoxicity against human RPMI8226 cells at 10^-4 M after 48 hrs by SRB assay; format: functional; settings: RPMI-8226, 48 h, read-out: GI; procedure, shortened: as §2
[11] = tested on: MOLT-4; assay: Cytotoxicity against human MOLT4 cells at 10^-4 M after 48 hrs by SRB assay; format: functional; settings: MOLT-4, 48 h, read-out: GI; procedure, shortened: as §1
[12] = tested on: K562; assay: Cytotoxicity against human K562 cells at 10^-4 M after 48 hrs by SRB assay; format: functional; settings: K562, 48 h, read-out: GI; procedure, shortened: as §1
[13] = tested on: MDA-MB-435; assay: Cytotoxicity against human MDA-MB-435 cells at 10^-4 M after 48 hrs by SRB assay; format: functional; settings: MDA-MB-435, 48 h, read-out: GI; procedure, shortened: as §1
[14] = tested on: MCF7; assay: Cytotoxicity against human MCF7 cells at 10^-4 M after 48 hrs by SRB assay; format: functional; settings: MCF7, 48 h, read-out: GI; procedure, shortened: as §1
[15] = tested on: PC-3; assay: Cytotoxicity against human PC3 cells at 10^-4 M after 48 hrs by SRB assay; format: functional; settings: PC-3, 48 h, read-out: GI; procedure, shortened: as §2
[16] = Cytotoxicity against human UO31 cells at 10^-4 M after 48 hrs by SRB assay; format: functional; settings: UO-31, 48 h, read-out: GI; procedure, shortened: as §2
[17] = tested on: SN12C; assay: Cytotoxicity against human SN12C cells at 10^-4 M after 48 hrs by SRB assay; format: functional; settings: read-out: GI; procedure, shortened: as §2
[18] = tested on: TK-10; assay: Cytotoxicity against human TK10 cells at 10^-4 M after 48 hrs by SRB assay; format: functional; settings: TK-10, 48 h, read-out: GI; procedure, shortened: as §2
[19] = tested on: RXF 393; assay: Cytotoxicity against human RXF393 cells at 10^-4 M after 48 hrs by SRB assay; format: functional; settings: RXF 393, 48 h, read-out: GI; procedure, shortened: as §2
[20] = tested on: 786-0; assay: Cytotoxicity against human 786-0 cells at 10^-4 M after 48 hrs by SRB assay; format: functional; settings: 786-0, 48 h, read-out: GI; procedure, shortened: as §3
[21] = tested on: SK-OV-3; assay: Cytotoxicity against human SKOV3 cells at 10^-4 M after 48 hrs by SRB assay; format: functional; settings: SK-OV-3, 48 h, read-out: GI; procedure, shortened: as §2
[22] = Cytotoxicity against human OVCAR5 cells at 10^-4 M after 48 hrs by SRB assay; format: functional; settings: OVCAR-5, 48 h, read-out: GI; procedure, shortened: as §2
[23] = tested on: OVCAR-8; assay: Cytotoxicity against human OVCAR8 cells at 10^-4 M after 48 hrs by SRB assay; format: functional; settings: OVCAR-8, 48 h, read-out: GI; procedure, shortened: as §2
[24] = tested on: OVCAR-3; assay: Cytotoxicity against human OVCAR3 cells at 10^-4 M after 48 hrs by SRB assay; format: functional; settings: OVCAR-3, 48 h, read-out: GI; procedure, shortened: as §1
[25] = tested on: UACC-62; assay: Cytotoxicity against human UACC62 cells at 10^-4 M after 48 hrs by SRB assay; format: functional; settings: UACC-62, 48 h, read-out: GI; procedure, shortened: as §2
[26] = Cytotoxicity against human UACC257 cells at 10^-4 M after 48 hrs by SRB assay; format: functional; settings: UACC-257, 48 h, read-out: GI; procedure, shortened: as §2
[27] = tested on: SK-MEL-5; assay: Cytotoxicity against human SK-MEL-5 cells at 10^-4 M after 48 hrs by SRB assay; format: functional; settings: SK-MEL-5, 48 h, read-out: GI; procedure, shortened: as §2
[28] = tested on: SK-MEL-28; assay: Cytotoxicity against human SK-MEL-28 cells at 10^-4 M after 48 hrs by SRB assay; format: functional; settings: SK-MEL-28, 48 h, read-out: GI; procedure, shortened: as §2
[29] = tested on: SK-MEL-2; assay: Cytotoxicity against human SK-MEL-2 cells at 10^-4 M after 48 hrs by SRB assay; format: functional; settings: SK-MEL-2, 48 h, read-out: GI; procedure, shortened: as §2
[30] = tested on: M14; assay: Cytotoxicity against human M14 cells at 10^-4 M after 48 hrs by SRB assay; format: functional; settings: M14, 48 h, read-out: GI; procedure, shortened: as §1
[31] = tested on: MCF7; assay: Cytotoxicity against human MCF7 cells assessed as cell growth at 10^-4 M after 48 hrs by alamar blue assay relative to untreated control; format: functional; settings: MCF7, 48 h, read-out: Activity
Procedure, shortened: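 Three-cell-line prescreen. Each line was inoculated and preincubated on a microtiter plate, then the agent was added at a single concentration (10^-4 or 10^-5 M) and incubated 48 h. Endpoint was measured with alamar blue, and growth is reported as a percentage of untreated control cells.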

[32] = tested on: Malme-3M; assay: Cytotoxicity against human MALME-3M cells at 10^-4 M after 48 hrs by SRB assay; format: functional; settings: read-out: GI; procedure, shortened: as §1

Compound | Ki [1] [µM] | inhibition of growth at 100 µM [2] [%] | inhibition of growth at 100 µM [3] [%] | inhibition of growth at 100 µM [4] [%] | inhibition of growth at 100 µM [5] [%] | inhibition of growth at 100 µM [6] [%] | inhibition of growth at 100 µM [7] [%] | inhibition of growth at 100 µM [8] [%] | inhibition of growth at 100 µM [9] [%] | inhibition of growth at 100 µM [10] [%] | inhibition of growth at 100 µM [11] [%] | inhibition of growth at 100 µM [12] [%] | inhibition of growth at 100 µM [13] [%] | inhibition of growth at 100 µM [14] [%] | inhibition of growth at 100 µM [15] [%] | inhibition of growth at 100 µM [16] [%] | inhibition of growth at 100 µM [17] [%] | inhibition of growth at 100 µM [18] [%] | inhibition of growth at 100 µM [19] [%] | inhibition of growth at 100 µM [20] [%] | also measured
CCN(Cc1nc2cc(C(F)(F)F)ccc2nc1-c1ccccc1)c1ccc(OC)c(OC)c1 | 4 | 200 | 148 | 176 | 181 | 97 | 92 | 158 | 179 | 162 | 122 | 160 | 183 | 86 | 185 | 145 | 189 | 109 | 179 | 191 | inhibition of growth at 100 µM [21]: 83%; inhibition of growth at 100 µM [22]: 152%; inhibition of growth at 100 µM [23]: 174%; inhibition of growth at 100 µM [24]: 194%; inhibition of growth at 100 µM [25]: 195%; inhibition of growth at 100 µM [26]: 192%; inhibition of growth at 100 µM [27]: 191%; inhibition of growth at 100 µM [28]: 112%; inhibition of growth at 100 µM [29]: 172%; inhibition of growth at 100 µM [30]: 194%; growth at 100 µM [31]: 1%
C#CCN(Cc1nc2cc(C(F)(F)F)ccc2nc1-c1ccccc1)c1ccc(F)c(F)c1 | 8 | 77 | 52 | 96 | 74 | 70 | 75 | 52 | 51 | 107 | 82 | 78 | 81 | 94 | 78 | 73 | 75 | 48 | 103 | 44 | inhibition of growth at 100 µM [21]: < 40%; inhibition of growth at 100 µM [22]: < 40%; inhibition of growth at 100 µM [23]: 98%; inhibition of growth at 100 µM [24]: 116%; inhibition of growth at 100 µM [25]: 73%; inhibition of growth at 100 µM [26]: 146%; inhibition of growth at 100 µM [27]: 144%; inhibition of growth at 100 µM [28]: < 40%; inhibition of growth at 100 µM [30]: 41%; growth at 100 µM [31]: 40%
C#CCN(Cc1nc2cc(C(F)(F)F)ccc2nc1-c1ccccc1)c1ccc(F)cc1 | 8 | 101 | 84 | 96 | 68 | 80 | 126 | 31 | 71 | 117 | 81 | 89 | 87 | 89 | 92 | 83 | 102 | 123 | 89 | 132 | inhibition of growth at 100 µM [32]: 129%; inhibition of growth at 100 µM [21]: 93%; inhibition of growth at 100 µM [22]: 56%; inhibition of growth at 100 µM [23]: 96%; inhibition of growth at 100 µM [24]: 94%; inhibition of growth at 100 µM [25]: 96%; inhibition of growth at 100 µM [26]: 119%; inhibition of growth at 100 µM [27]: 180%; inhibition of growth at 100 µM [28]: 71%; inhibition of growth at 100 µM [30]: 71%; growth at 100 µM [31]: 41%
